Reference: publication PMC12569033 (Nature Communications, 2025)
“Also recorded” adds a separate entry of the source. Values belong to the molecule of their own block, whether it stands above or below them.

Columns and labels:
[1] = molecular target: near-full-length dmIR (residues 1–50, 151–1675, D1519N) (Drosophila melanogaster) (UniProt P09208); experiment: cryo-EM structure
dmIR wild-type (WT) = experiment: Cell-based dmIR activation; design: species or system Drosophila melanogaster; conditions: 10 min; for dmIR autophosphorylation, in words / Efficacy (signal in amplitude) relative to DILP5: dose response Fig. 1a; for Efficacy (signal in amplitude) relative to DILP5: of the efficacy/maximum of DILP5; for dmIR WT autophosphorylation on stimulation, in words: 100 nM, Fig. 2f, g
dmIR Q1040A = experiment: dmIR autophosphorylation assay, Q1040A mutant; type: cell-based, Drosophila melanogaster; conditions: 100 nM ligand, 10 min
Method in brief: (§1)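 Site-directed dmIR point mutants (C-terminal MYC tag) were transfected into 293FT cells alongside WT. After 1 day, cells were serum-starved 16–18 h, then treated 10 min with 100 nM DILP2 or DILP5. Lysates were blotted with anti-pY1150/1151 and anti-Myc. pY-dmIR was normalized to total dmIR and expressed relative to WT with the same ligand. Data are mean ± sem of ≥3 independent experiments, analysed by two-way ANOVA with Dunnett test versus WT.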

dmIR R848A = experiment: dmIR autophosphorylation assay, R848A mutant; type: cell-based, Drosophila melanogaster; conditions: 100 nM ligand, 10 min
Method in brief: as §1

dmIR F1044A = experiment: dmIR autophosphorylation assay, F1044A mutant; type: cell-based, Drosophila melanogaster; conditions: 100 nM ligand, 10 min
Method in brief: as §1

dmIR D1251R = experiment: dmIR autophosphorylation assay, D1251R mutant; type: cell-based, Drosophila melanogaster; conditions: 100 nM ligand, 10 min
Method in brief: (§2)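 Full-length wDah dmIR with a C-terminal MYC tag, mutated by site-directed mutagenesis, was transiently transfected into 293FT cells. After 1 day, cells were serum-starved for 16–18 h, then exposed to 100 nM synthetic DILP for 10 min. Lysates were immunoblotted for pY1548/1549 and Myc, and pY signal was normalized to total dmIR relative to WT receiving the same treatment. Independent experiments were analysed by two-way ANOVA with Dunnett's test, mean ± sem.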

Drosophila S2 cells = conditions: single peptide applied to cultured Drosophila S2 cells; cited from earlier work
[2] = test system: glycogen phosphorylase; sterile 20-like kinase; tramtrack; conditions: cited from earlier work
dmIR K1256A = experiment: dmIR autophosphorylation assay, K1256A mutant; type: cell-based, Drosophila melanogaster; conditions: 100 nM ligand, 10 min
Method in brief: as §2

dmIR V889R = experiment: dmIR autophosphorylation assay, V889R mutant; type: cell-based, Drosophila melanogaster; conditions: 100 nM DILP5, 10 min
Method in brief: as §2

dmIR R657A = experiment: dmIR autophosphorylation assay, R657A mutant; type: cell-based, Drosophila melanogaster; conditions: 100 nM DILP5, 10 min
Method in brief: as §2

dmIR S820R = experiment: dmIR autophosphorylation assay, S820R mutant; type: cell-based, Drosophila melanogaster; conditions: 100 nM DILP5, 10 min
Method in brief: as §2

dmIR Δ602–609 = experiment: dmIR autophosphorylation assay, Δ602–609 mutant; type: cell-based, Drosophila melanogaster; conditions: Δ602–609, 100 nM DILP5, 10 min
Method in brief: as §2

stoichiometry N (DILP5 molecules per dmIR dimer) [1]: 3
Molecule: Drosophila insulin-like peptide 5 (DILP5) (ligand)

Molecule: Drosophila insulin-like peptide 1 [DILP1]
dmIR autophosphorylation, in words (Fig. 5f, g) (dmIR wild-type (WT); 1000 nM DILP1, 100 nM DILP5 or combination): lower levels of dmIR autophosphorylation compared to DILP5
dmIR autophosphorylation, in words (dmIR wild-type (WT); 293FT): lowest level of dmIR autophosphorylation; also recorded: lowest efficacy in activating dmIR
Efficacy (signal in amplitude) relative to DILP5 (dmIR wild-type (WT); 293FT): about 50%

Effect of receptor mutation on ligand-induced activation, in words (dmIR Q1040A): reduced receptor autophosphorylation
Effect of receptor mutation on ligand-induced activation, in words (dmIR R848A): reduced receptor autophosphorylation
Effect of receptor mutation on ligand-induced activation, in words (dmIR F1044A): reduced receptor autophosphorylation
B1: Drosophila insulin-like peptide 2 (peptide, UniProt Q9VT51 27-137, looked up)
Insulin-like peptide 2: TLCSEKLNEVLSMVCEEYNPVIPHKRAMPGADSDLDALNPLQFVQEFEEEDNSISEPLRSALFPGSYLGGVLNSLAEVRRRTRQRQGIVERCCKKSCDMKALREYCSVVRN
Effect of receptor mutation on ligand-induced activation, in words (dmIR D1251R): defects in DILP5- or DILP2-dependent dmIR activation
Phosphorylation of Akt (pAkt), in words (Drosophila S2 cells): only stimulates an early spike of pAkt
Protein phosphorylation changes, in words [2]: represses the phosphorylation of glycogen phosphorylase
dmIR WT autophosphorylation on stimulation, in words (dmIR wild-type (WT); 293FT): significantly increased autophosphorylation of dmIR WT
dmIR autophosphorylation, in words (dmIR wild-type (WT); 293FT): less effective than DILP5
Efficacy (signal in amplitude) relative to DILP5 (dmIR wild-type (WT); 293FT): approximately 75%
Effect of receptor mutation on ligand-induced activation, in words (dmIR K1256A): defects in DILP5- or DILP2-dependent dmIR activation

Effect of receptor mutation on ligand-induced activation, in words (dmIR Q1040A): reduced receptor autophosphorylation
Effect of receptor mutation on ligand-induced activation, in words (dmIR R848A): reduced receptor autophosphorylation
Effect of receptor mutation on ligand-induced activation, in words (dmIR F1044A): reduced receptor autophosphorylation
B2: Drosophila insulin-like peptide 5 (peptide, UniProt Q7KUD5 23-108, looked up)
Insulin-like peptide 5: ANSLRACGPALMDMLRVACPNGFNSMFAKRGTLGLFDYEDHLADLDSSESHHMNSLSSIRRDFRGVVDSCCRKSCSFSTLRAYCDS
Effect of receptor mutation on ligand-induced activation, in words (dmIR V889R): modest but statistically significant reduction in dmIR phosphorylation
Effect of receptor mutation on ligand-induced activation, in words (dmIR R657A): impaired DILP5-induced activation of dmIR
Effect of receptor mutation on ligand-induced activation, in words (dmIR D1251R): defects in DILP5- or DILP2-dependent dmIR activation
Effect of receptor mutation on ligand-induced activation, in words (dmIR S820R): modest but statistically significant reduction in dmIR phosphorylation
Phosphorylation of Akt (pAkt), in words (Drosophila S2 cells): robust and sustained phosphorylation of Akt (pAkt)
Protein phosphorylation changes, in words [2]: increases the phosphorylation of sterile 20-like kinase and tramtrack
Effect of receptor mutation on ligand-induced activation, in words (dmIR Δ602–609): impaired DILP5-induced activation of dmIR
dmIR WT autophosphorylation on stimulation, in words (dmIR wild-type (WT); 293FT): significantly increased autophosphorylation of dmIR WT
Concentration at which saturation of dmIR autophosphorylation is observed (dmIR wild-type (WT); 293FT): 300 nM
dmIR autophosphorylation, in words (dmIR wild-type (WT); 293FT): increased dmIR autophosphorylation in a dose-dependent manner; also recorded: higher levels of dmIR autophosphorylation
Effect of receptor mutation on ligand-induced activation, in words (dmIR K1256A): defects in DILP5- or DILP2-dependent dmIR activation
